The text below walks through data of article PMC3529916 (Bioorganic & medicinal chemistry, 2012).

Series [1] is described as follows: Metabolic stability using pooled human liver microsomes. It is filed as in vitro ADME. The following applies: 1 and 10 μM, up to 60 min.
Series [2] deals with anxiety. Conditions: cited from earlier work; for Anti-conflict effect / Effect on non-suppressed responding / response rates: dose range 0.1 to 10 mg/kg.
In series [3] the test system is anxiety. The experiment in a line: Light/dark cycle test. Format: in vivo, mouse.
The test system of another series is locomotor activity. The experiment in a line: Locomotor activity test. Format: in vivo, mouse.
Another series has as its target α3β3γ2 GABAA receptors (Rattus norvegicus, UniProt P18508+P20236). Briefly: Two-electrode voltage clamp, stimulation of GABA EC3 currents in Xenopus oocytes. It is filed as cell-based. The following applies: dose-response curves. In short, it runs like this: (§1)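 Xenopus oocytes were injected with rat β3 and γ2 cDNAs plus α1, α2, α3 or α5. Follicle layers were removed 36 h later. Two-electrode voltage clamp was done at −60 mV and room temperature in XR buffer (pH 7.4, 5 mM HEPES). Test compound (0.1% DMSO final) was preapplied for 30 s, then coapplied with EC3 GABA until peak, with washes of up to 15 min. Curves were fitted to a four-parameter logistic.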

For a further series, the target named is α1β3γ2 GABAA receptors (Rattus norvegicus, UniProt P18508+P62813). The description is as above. Format: cell-based. The method, boiled down:
as §1

For a further series, the target named is α2β3γ2 GABAA receptors (Rattus norvegicus, UniProt P18508+P23576). The series is described as above. Format: cell-based. Conditions: 100 nM. In short, it runs like this:
as §1

The next series concerns the target α5β3γ2 GABAA receptors (Rattus norvegicus, UniProt P18508+P19969). The description is as above. Format: cell-based. In short, it runs like this:
as §1

For series [4] the following is noted: cited from earlier work.
The conditions of series [5]: ref Bristol-Myers Squibb, unpublished results of Phase I trials; cited from earlier work.
The conditions of series [6]: ref Mithridion, unpublished results; cited from earlier work.
For series [7] the following is noted: via hepatic enzymes; ref unpublished results; cited from earlier work.
In series [8] the test system is neuropathic and inflammatory pain. The following applies: cited from earlier work.
Setting [9] is: positive control, 3 mg/kg, i.p.

“Also recorded” adds a separate entry of the source.

Chain of α5β3γ2 GABAA receptors (P19969 32-464 limits assumed): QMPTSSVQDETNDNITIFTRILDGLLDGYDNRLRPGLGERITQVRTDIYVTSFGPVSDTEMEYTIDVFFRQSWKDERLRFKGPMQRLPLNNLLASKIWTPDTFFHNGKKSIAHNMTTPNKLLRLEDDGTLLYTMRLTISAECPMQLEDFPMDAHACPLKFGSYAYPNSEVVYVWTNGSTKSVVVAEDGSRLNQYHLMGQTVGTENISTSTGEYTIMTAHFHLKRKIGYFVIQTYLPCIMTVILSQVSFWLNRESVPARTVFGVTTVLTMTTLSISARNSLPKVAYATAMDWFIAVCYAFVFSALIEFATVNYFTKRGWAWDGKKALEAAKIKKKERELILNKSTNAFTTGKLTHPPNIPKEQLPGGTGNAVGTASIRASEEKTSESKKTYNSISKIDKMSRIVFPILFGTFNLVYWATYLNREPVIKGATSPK
Chain of α5β3γ2 GABAA receptors (P63079 26-473 partner): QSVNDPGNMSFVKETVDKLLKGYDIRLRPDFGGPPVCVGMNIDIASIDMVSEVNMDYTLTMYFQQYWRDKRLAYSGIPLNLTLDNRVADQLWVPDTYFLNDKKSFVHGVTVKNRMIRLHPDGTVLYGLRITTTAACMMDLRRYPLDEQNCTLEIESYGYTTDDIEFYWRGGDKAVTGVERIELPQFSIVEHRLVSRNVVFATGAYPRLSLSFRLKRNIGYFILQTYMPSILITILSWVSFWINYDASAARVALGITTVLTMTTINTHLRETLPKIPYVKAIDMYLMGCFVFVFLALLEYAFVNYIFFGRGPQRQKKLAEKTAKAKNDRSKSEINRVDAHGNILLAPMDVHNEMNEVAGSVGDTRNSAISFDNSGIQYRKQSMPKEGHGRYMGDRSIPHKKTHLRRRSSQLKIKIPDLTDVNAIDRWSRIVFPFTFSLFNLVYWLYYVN
Chain of α5β3γ2 GABAA receptors (P18508 39-466): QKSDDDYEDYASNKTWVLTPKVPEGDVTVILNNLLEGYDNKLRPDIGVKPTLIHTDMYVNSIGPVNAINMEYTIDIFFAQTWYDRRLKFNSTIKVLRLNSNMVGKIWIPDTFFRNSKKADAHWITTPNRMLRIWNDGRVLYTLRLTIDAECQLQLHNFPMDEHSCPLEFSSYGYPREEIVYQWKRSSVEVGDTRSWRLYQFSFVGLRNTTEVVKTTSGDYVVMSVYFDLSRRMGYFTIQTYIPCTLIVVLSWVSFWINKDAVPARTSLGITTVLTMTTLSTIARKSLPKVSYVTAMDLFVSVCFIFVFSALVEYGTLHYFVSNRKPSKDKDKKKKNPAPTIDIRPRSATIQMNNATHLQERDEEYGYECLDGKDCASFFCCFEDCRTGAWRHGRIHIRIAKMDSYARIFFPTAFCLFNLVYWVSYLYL
Chain of α1β3γ2 GABAA receptors (P62813 28-455): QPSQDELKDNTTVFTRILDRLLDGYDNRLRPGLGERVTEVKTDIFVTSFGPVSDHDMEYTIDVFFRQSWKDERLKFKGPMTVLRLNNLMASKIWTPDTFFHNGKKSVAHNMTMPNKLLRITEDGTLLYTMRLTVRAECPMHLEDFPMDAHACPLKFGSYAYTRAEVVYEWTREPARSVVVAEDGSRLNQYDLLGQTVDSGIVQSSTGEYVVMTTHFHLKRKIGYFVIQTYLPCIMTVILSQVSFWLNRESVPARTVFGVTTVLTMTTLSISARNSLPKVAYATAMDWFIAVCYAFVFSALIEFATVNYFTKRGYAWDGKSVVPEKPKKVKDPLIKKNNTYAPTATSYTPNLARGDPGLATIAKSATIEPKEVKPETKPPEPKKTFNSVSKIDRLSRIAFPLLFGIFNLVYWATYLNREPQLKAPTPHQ
Chain of α1β3γ2 GABAA receptors (P63079 26-473 partner): as the sequence (P63079 26-473 partner) above
Chain of α1β3γ2 GABAA receptors (P18508 39-466): as the sequence (P18508 39-466) above
Chain of α3β3γ2 GABAA receptors (P20236 29-493): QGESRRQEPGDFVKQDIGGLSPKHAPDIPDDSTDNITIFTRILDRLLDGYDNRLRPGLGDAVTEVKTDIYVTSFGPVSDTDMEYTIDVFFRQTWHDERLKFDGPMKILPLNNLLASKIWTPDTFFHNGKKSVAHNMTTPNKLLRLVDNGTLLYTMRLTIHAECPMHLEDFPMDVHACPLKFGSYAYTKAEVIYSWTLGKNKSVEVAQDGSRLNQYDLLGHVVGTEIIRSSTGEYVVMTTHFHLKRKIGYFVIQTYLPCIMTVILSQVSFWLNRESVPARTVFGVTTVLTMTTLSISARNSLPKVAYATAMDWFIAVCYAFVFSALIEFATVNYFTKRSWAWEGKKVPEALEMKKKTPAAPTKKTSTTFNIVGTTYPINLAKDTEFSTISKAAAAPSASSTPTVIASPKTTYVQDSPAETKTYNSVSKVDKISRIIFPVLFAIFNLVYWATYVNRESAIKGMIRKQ
Chain of α3β3γ2 GABAA receptors (P63079 26-473 partner): as the sequence (P63079 26-473 partner) above
Chain of α3β3γ2 GABAA receptors (P18508 39-466): as the sequence (P18508 39-466) above
Chain of α2β3γ2 GABAA receptors (P23576 29-451): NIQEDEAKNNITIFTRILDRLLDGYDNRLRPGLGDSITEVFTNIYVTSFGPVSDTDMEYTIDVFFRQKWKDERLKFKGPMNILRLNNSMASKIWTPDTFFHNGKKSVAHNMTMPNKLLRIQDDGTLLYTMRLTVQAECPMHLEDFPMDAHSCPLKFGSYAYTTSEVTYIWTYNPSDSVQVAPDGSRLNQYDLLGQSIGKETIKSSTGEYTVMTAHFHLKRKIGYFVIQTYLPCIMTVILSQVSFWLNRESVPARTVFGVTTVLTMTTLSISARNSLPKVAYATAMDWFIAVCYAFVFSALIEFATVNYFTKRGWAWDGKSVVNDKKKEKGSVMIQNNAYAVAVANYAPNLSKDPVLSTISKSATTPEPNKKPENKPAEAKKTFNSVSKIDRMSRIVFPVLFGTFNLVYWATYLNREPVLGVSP
Chain of α2β3γ2 GABAA receptors (P63079 26-473 partner): as the sequence (P63079 26-473 partner) above
Chain of α2β3γ2 GABAA receptors (P18508 39-466): as the sequence (P18508 39-466) above

As to `C#Cc1ccc2c(c1)C(c1ccccc1F)=NCc1c(C(=O)OCC)ncn1-2` [compound 3], the “Metabolic stability on human liver microsomes, in words” value (shortened to “Metabolic stability”) in series [1] is recorded as “underwent biotransformation almost quantitatively; also recorded: not very stable”. Also, in the series on anxiety [2], the Anti-conflict effect result is “robust anti-conflict effect” and the “Effect on non-suppressed responding / response rates” value is on record as “some reduction in response rates at the highest dose tested”.
As to `CN1C(=O)CN=C(c2ccccc2)c2cc(Cl)ccc21` [Diazepam, reference compound], the “Anxiolytic activity (time spent in the lighted area vs vehicle)” value with anxiety [3] (setting [9]) is “significantly anxiolytic”. Further, the “Locomotor activity vs vehicle” value with locomotor activity (setting [9]) is “significantly reduced locomotor activity”.
Consider `C#Cc1ccc2c(c1)C(c1ccccn1)=NCc1c(C(=O)NC)ncn1-2` [compound 7, 8-Ethynyl-N-methyl-6-(pyridine-2-yl)-4H-benzo-[f]-imidazo-[1,5-a]-[1,4]-diazepine-3-carboxamide], for which the “Metabolic stability” value in [1] was “much more stable on human liver microsomes than 1”. The “Relative potency, in words” value on α3β3γ2 GABAA receptors is recorded as “relatively less potent than 8”.
Consider `C#Cc1ccc2c(c1)C(c1ccccc1)=NCc1c(C(=O)NC)ncn1-2` [compound 6, 8-Ethynyl-N-methyl-6-phenyl-4H-benzo-[f]-imidazo-[1,5-a]-[1,4]-diazepine-3-carboxamide], for which the “Metabolic stability” value in [1] is reported as “decreased rate of metabolism; also recorded: much more stable on human liver microsomes than 1”. The “Efficacy, in words” value at α1β3γ2 GABAA receptors (100 nM) was “very weak agonistic effects”; on α1β3γ2 GABAA receptors (higher concentration), “antagonist”; on α2β3γ2 GABAA receptors, “very weak agonistic effects”; on α5β3γ2 GABAA receptors (100 nM), “very weak agonistic effects”; on α5β3γ2 GABAA receptors (higher concentration), “antagonist”.
Turning to `C#Cc1ccc2c(c1)C(c1ccccc1)=NCc1c(C(=O)OCC)ncn1-2` [compound 1], in [4], the “Preclinical safety and efficacy, in words” value is “safe and effective”. In addition, in the series with anxiety [2], the “Side effects, in words” value is “lacked sedative, ataxic, muscle relaxant and amnestic side effects”; the Anti-conflict effect result was “anti-conflict effect”; the “Effect on non-suppressed responding / response rates” value is “without producing diazepam-like alterations”. Moreover, in series [5], the Safety in humans entry is recorded as “safe in humans”. Also, the “Stability in human tissues, in words” value in series [6] was “stable in human blood, plasma, brain and kidney”. Also, the “Metabolic transformation in human liver, in words” value in series [7] was “largely transformed into the inactive metabolite XHe-II-053-acid (4)”.
On to `C#Cc1ccc2c(c1)C(c1ccccc1F)=NCc1c(C(=O)NC)ncn1-2` [compound 8, 8-Ethynyl-N-methyl-6-(2-fluorophenyl)-4H-benzo-[f]-imidazo-[1,5-a]-[1,4]-diazepine-3-carboxamide], for which the “Metabolic stability” value in series [1] was “significantly more stable than the corresponding ethyl ester analog 3”.
`C#Cc1ccc2c(c1)C(c1ccccc1)=NCc1c(-c3nc(C(C)C)no3)ncn1-2` [compound 11]: the “Metabolic stability” value in [1] is “significantly more stable than 1 and 2 respectively; also recorded: much more stable on human liver microsomes than 1”. Besides, the “Anxiolytic activity (time spent in the lighted area vs vehicle)” value with anxiety [3] (10 and 100 mg/kg) is on record as “significant anxiolytic activity”. In addition, in the series on locomotor activity (10 and 100 mg/kg), the “Locomotor activity vs vehicle” value is recorded as “significantly increased locomotor activity” and the “Sedation / ataxia, in words” value is on record as “devoid of sedative properties; also recorded: no effects from either ataxia or sedation; also recorded: no sedative properties”.
Consider `C#Cc1ccc2c(c1)C(c1ccccn1)=NCc1c(C(=O)O)ncn1-2` [compound 5], for which the “Metabolic stability” value in [1] is “did not exhibit any metabolism”.
Regarding `C#Cc1ccc2c(c1)C(c1ccccc1)=NCc1c(C(=O)O)ncn1-2` [compound 4], in series [1], the “Metabolic stability” value is “did not exhibit any metabolism”.
Consider `C#Cc1ccc2c(c1)C(c1ccccn1)=NCc1c(C(=O)OCC)ncn1-2` [compound 2], for which the “Metabolic stability” value in series [1] is “minimal metabolism”. In the series on anxiety [2], the “Side effects, in words” value is “lacked sedative, ataxic, muscle relaxant and amnestic side effects”; the Anti-conflict effect result was “anti-conflict effect”; the “Effect on non-suppressed responding / response rates” value was “without producing diazepam-like alterations”. In series [8] (9-day chronic treatment period), the “Tolerance development (analgesic activity, chronic versus acute treatment)” value was “no loss of analgesic activity”. Besides, in [8] (at doses producing maximal antihyperalgesia), the “Sedation and motor impairment” value was “devoid of sedation and motor impairment”.
As to `C#Cc1ccc2c(c1)C(c1ccccn1)=NCc1c(-c3nc(C(C)C)no3)ncn1-2` [compound 12, 5-(8-Ethynyl-6-(pyridin-2-yl)-4H-benzo-[f]-imidazo-[1,5-a]-[1,4]-diazepine-3-yl)-3-isopropyl-1,2,4-oxadiazole], the “Metabolic stability” value in [1] was “significantly more stable than 1 and 2 respectively”. Further, at α3β3γ2 GABAA receptors, the “Relative potency, in words” value is “far less potent than 6 and 11”.
